Measurements from ChEMBL document CHEMBL1132955 (J Med Chem, 2000).

Key:
Human alphaherpesvirus 3 [1] = assay: Evaluated for the anti-VZV, the concentration of compounds in uM required to reduce VZVTK-YS-R ( thymidine kinase-deficient strain ) plaque formation after 5 days in HEL cell cultures compared to untreated controls.; assay type: functional, organism-based; conditions: Human alphaherpesvirus 3, tkys-r, 120 h
Human alphaherpesvirus 3 [2] = assay: Evaluated for the anti-VZV activity, the concentration of compounds in uM required to reduce VZV OKA Plaque formation after 5 days in HEL cell cultures compared to untreated controls.; assay type: functional, organism-based; conditions: Human alphaherpesvirus 3, oka, 120 h
Procedure, shortened: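 Confluent HEL fibroblasts infected with VZV at 20 PFU/well. Residual virus removed after 1-2 h adsorption. Cells then kept in MEM with 2% inactivated FCS, 1% L-glutamine and 0.3% sodium bicarbonate plus serial compound dilutions. OKA and YS strains are TK-competent; 07 and YS-R are TK-deficient.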

Human alphaherpesvirus 3 [3] = assay: (§1) Minimal cytotoxic concentration, the concentration required to cause a microscopically visible alteration of normal cell morphology.; assay type: functional
Procedure, shortened: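 Uninfected HEL cell cultures exposed to graded compound concentrations. Morphology inspected by microscope. MCC is the lowest concentration producing a visible change in normal cell morphology.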

Human alphaherpesvirus 3 [4] = assay: Evaluated for the anti-VZV activity, the concentration of compounds in uM required to reduce VZV […] plaque formation after 5 days in HEL cell cultures compared to untreated controls.; assay type: functional, organism-based; conditions: Human alphaherpesvirus 3, ys, 120 h
Human alphaherpesvirus 3 [5] = assay: Evaluated for the anti-VZV, the concentration of compounds in uM required to reduce VZVTK-07 ( thymidine kinase-deficient strain ) plaque formation after 5 days in HEL cell cultures compared to untreated controls.; assay type: functional, organism-based; conditions: Human alphaherpesvirus 3, tk-07, HEL, 120 h
Human alphaherpesvirus 3 [6] = assay: (§2) cytostatic concentration required to reduce the HEL cell number by 50%. after 5 days in the absence of virus; assay type: functional; conditions: Human alphaherpesvirus 3, HEL, 120 h
Procedure, shortened: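 HEL cells in 96-well plates treated with graded compound concentrations without virus for 5 days. Cells then trypsinized and counted with a Coulter counter.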

Human alphaherpesvirus 3 [7] = assay: Evaluated for the anti-VZV activity, the concentration required to reduce VZV OKA plaque formation after 5 days in HEL cell cultures compared to untreated controls.; assay type: functional, organism-based; conditions: Human alphaherpesvirus 3, oka, 120 h
Procedure, shortened: (§3)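 Confluent HEL fibroblasts infected with VZV at 20 PFU/well. Residual virus removed after 1-2 h adsorption. Cells then kept in MEM with 2% inactivated FCS, 1% L-glutamine and 0.3% sodium bicarbonate plus serial compound dilutions. […] OKA and YS strains are TK-competent; 07 and YS-R are TK-deficient.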

Human alphaherpesvirus 3 [8] = assay: Evaluated for the anti-VZV activity, the concentration required to reduce VZV YS plaque formation after 5 days in HEL cell cultures compared to untreated controls.; assay type: functional, organism-based; conditions: Human alphaherpesvirus 3, ys, 120 h; procedure, shortened: as §3
Human alphaherpesvirus 3 [9] = assay: Evaluated for the anti-VZV, the concentration required to reduce VZV TK -07 ( thymidine kinase-deficient strain ) plaque formation after 5 days in HEL cell cultures compared to untreated controls.; assay type: functional, organism-based; conditions: Human alphaherpesvirus 3, tk-07, HEL, 120 h; procedure, shortened: as §3
Human alphaherpesvirus 3 [10] = assay: Evaluated for the anti-VZV, the concentration required to reduce VZVTK-YS-R ( thymidine kinase-deficient strain ) plaque formation after 5 days in HEL cell cultures compared to untreated controls.; assay type: functional, organism-based; conditions: Human alphaherpesvirus 3, ys-r, 120 h; procedure, shortened: as §3
Human alphaherpesvirus 3 [11] = assay: Evaluated for the anti-VZV activity, the concentration of compounds in uM required to reduce VZV OKA plaque formation after 5 days in HEL cell cultures compared to untreated controls.; assay type: functional, organism-based; conditions: Human alphaherpesvirus 3, oka, 120 h; procedure, shortened: as §3
Human alphaherpesvirus 3 [12] = assay: Evaluated for the anti-VZV activity, the concentration of compounds in uM required to reduce VZV TK-07 (thymidine kinase-deficient strain ) plaque formation after 5 days in HEL cell cultures compared to untreated controls.; conditions: Human alphaherpesvirus 3, tk-07, HEL, 120 h
Human alphaherpesvirus 3 [13] = assay: Evaluated for the anti-VZV activity, which is the concentration of compounds in uM required to reduce VZV YS plaque formation after 5 days in HEL cell cultures compared to untreated controls.; assay type: functional, organism-based; conditions: Human alphaherpesvirus 3, ys, 120 h; procedure, shortened: as §3
Human alphaherpesvirus 3 [14] = assay: Evaluated for the anti-VZV, the concentration of compounds in uM required to reduce VZV TK-YS-R ( thymidine kinase-deficient strain ) plaque formation after 5 days in HEL cell cultures compared to untreated controls.; assay type: functional, organism-based; conditions: Human alphaherpesvirus 3, ys-r, 120 h; procedure, shortened: as §3
Human alphaherpesvirus 3 [15] = assay: as §2; assay type: functional; conditions: Human alphaherpesvirus 3, t, 120 h
Procedure, shortened: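 HEL fibroblasts, grown in MEM with 10% inactivated FCS, 1% L-glutamine and 0.3% sodium bicarbonate, were treated in 96-well cultures with varying compound concentrations for 5 days without virus. Cells were then trypsinized and counted with a Coulter counter. The value is the concentration giving 50% reduction in cell number.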

Human alphaherpesvirus 3 [16] = assay: as §1; assay type: functional; conditions: Human alphaherpesvirus 3, t

EC50 (Human alphaherpesvirus 3 [1]) | EC50 (Human alphaherpesvirus 3 [2]) | EC50 (Human alphaherpesvirus 3 [4]) | EC50 (Human alphaherpesvirus 3 [5]) | Compound | MCC (Human alphaherpesvirus 3 [3]) | CC50 (Human alphaherpesvirus 3 [6]) | further results
> 50000 nM | 100 nM | 100 nM | > 50000 nM | O=c1nc2oc(-c3ccc(Cl)cc3)cc2cn1[C@H]1C[C@H](O)[C@@H](CO)O1 | 200 µM |  | 
 |  |  |  | O=c1nc2oc(-c3ccccc3)cc2cn1[C@H]1C[C@H](O)[C@@H](CO)O1 | > 200 µM | > 200000 nM | EC50 (Human alphaherpesvirus 3 [7]): 280 nM; EC50 (Human alphaherpesvirus 3 [8]): 160 nM; EC50 (Human alphaherpesvirus 3 [9]): > 200000 nM; EC50 (Human alphaherpesvirus 3 [10]): 162000 nM
> 50000 nM |  | 24 nM | > 50000 nM | CCCCCCCCc1cc2cn([C@H]3C[C@H](O)[C@@H](CO)O3)c(=O)nc2o1 | > 50 µM | > 50000 nM | EC50 (Human alphaherpesvirus 3 [11]): 8 nM
 |  |  |  | Cc1ccc(-c2cc3cn([C@H]4C[C@H](O)[C@@H](CO)O4)c(=O)nc3o2)cc1 | > 200 µM | > 200000 nM | EC50 (Human alphaherpesvirus 3 [11]): 60 nM; EC50 (Human alphaherpesvirus 3 [12]): 103000 nM; EC50 (Human alphaherpesvirus 3 [13]): 60 nM; EC50 (Human alphaherpesvirus 3 [14]): > 200000 nM
> 200000 nM | 20 nM | 20 nM | > 200000 nM | CCCCCCCCCc1cc2cn([C@H]3C[C@H](O)[C@@H](CO)O3)c(=O)nc2o1 | > 200 µM | > 200000 nM | 
> 20000 nM | 40 nM | 27 nM | > 20000 nM | CCCCCCCCc1ccc(-c2cc3cn([C@H]4C[C@H](O)[C@@H](CO)O4)c(=O)nc3o2)cc1 | > 20 µM | > 200000 nM | 
 |  |  |  | Nc1nc2c(ncn2COCCO)c(=O)[nH]1 [ACYCLOVIR] | > 200 µM | > 200000 nM | 
> 50000 nM | 500 nM | 500 nM | > 50000 nM | O=c1nc2oc(-c3ccc(Br)cc3)cc2cn1[C@H]1C[C@H](O)[C@@H](CO)O1 | 50 µM |  | 
> 50000 nM | 15 nM | 8 nM | > 50000 nM | CCCCCCCCCCc1cc2cn([C@H]3C[C@H](O)[C@@H](CO)O3)c(=O)nc2o1 | > 50 µM | > 50000 nM | 

Compound | EC50 (Human alphaherpesvirus 3 [1]) | EC50 (Human alphaherpesvirus 3 [2]) | EC50 (Human alphaherpesvirus 3 [4]) | EC50 (Human alphaherpesvirus 3 [5]) | MCC (Human alphaherpesvirus 3 [3]) | CC50 (Human alphaherpesvirus 3 [6]) | further results
O=c1[nH]c(=O)n([C@H]2C[C@H](O)[C@@H](CO)O2)cc1/C=C/Br [BRIVUDINE] | > 150000 nM | 3 nM | 3 nM | > 150000 nM |  |  | CC50 (Human alphaherpesvirus 3 [15]): > 400000 nM; MCC (Human alphaherpesvirus 3 [16]): > 400 µM
